Laboratory results taken from ChEMBL document CHEMBL1134635, “Aziridinyl quinone antitumor agents based on indoles and cyclopent[b]indoles: structure-activity relationships for cytotoxicity and antitumor activity” (2001).

Legend:
[1] = molecular target: NAD(P)H dehydrogenase [quinone] 1 (Homo sapiens) (UniProt P15559); test: The substrate specificity obtained from the ratio of Vmax to KM for human DT-diaphorase (from non-small-cell lung NCI-H460 cell line); type: cell-based
In short: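 Recombinant human DT-diaphorase (from NCI-H460) at 1.4 × 10^-9 M final with 0.3 mM NADH in Tris buffer, quinone 1.3 × 10-6 to 6.7 × 10^-5 M final from a 4.0 mM DMSO stock. Both parts argon-purged 20 min and held at 30 °C 10 min, then mixed.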

[2] = tested on: NCI-H460; test: Concentration of the drug required for 50% growth inhibition against NSC (non small cell) H460 cell line.; type: functional; conditions: Homo sapiens
[3] = tested on: Nucleic Acid; test: % of DNA reductive alkylation determined by catalytic reduction of aziridinyl quinones in presence of 600 bp calf thymus DNA; type: functional; design: concentration or dose not given beside the values; conditions: Bos taurus
In short: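 Calf thymus DNA (1-2 mg, sonicated to ~600 bp) in 0.05 M Tris pH 7.4 with Pd/C, quinone added at 5:1 base pair equivalents in DMSO. Degassed under argon, H2-purged 10 min, argon-purged, then 30 °C for 24 h anaerobically. Catalyst filtered off, DNA ethanol-precipitated twice, and alkylation quantified by absorbance at 550 nm (ε 800 M-1 cm-1).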

[4] = tested on: NCI-H460; test: Concentration required for 50% cell kill. against NSC H460 cell line.; type: functional; conditions: Homo sapiens; for CC50: read-out: Log LC50 (the source's name) (converted)
[5] = tested on: Panel NCI-60 (60 carcinoma cell lines); test: Cancer specificity was measured from the +/- value under average log LC50 60-cell line.; type: functional; conditions: Homo sapiens, read-out: Average log LC50 (converted)
[6] = tested on: NCI-H460; test: Concentration of the drug required for total growth inhibition against NSC H460 cell line.; type: functional; conditions: Homo sapiens, read-out: Log TGI (converted)
[7] = tested on: B16; test: Treated over control values(T/C) were measured at day 25 by B16 melanoma syngraft assay at 5 mg/kg/day on day 9 after sc tumor implantation of 10 E(5) cells; type: functional, Mus musculus; conditions: route subcutaneous
In short: (§1)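 B16 melanoma syngraft in C57/bl mice, 10^5 cells implanted subcutaneously in the front flank on day 0. T/C recorded at day 25. Toxic means early lethality, or ≥50% lethality before any control deaths.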

[8] = tested on: B16; test: Treated over control values(T/C) were measured at day 25 by B16 melanoma syngraft assay at 2 mg/kg/day on day 1 after sc tumor implantation of 10 E(5) cells; type: functional, Mus musculus; conditions: route subcutaneous; in short: as §1
[9] = tested on: B16; test: Treated over control values(T/C) were measured at day 25 by B16 melanoma syngraft assay at 3 mg/kg/day on day 5 after sc tumor implantation of 10 E(5) cells; type: functional, Mus musculus; conditions: route subcutaneous; in short: as §1
[10] = tested on: NCI-H460; test: Concentration required for total growth inhibition against NSC H460 cell line.; type: functional; conditions: Homo sapiens, read-out: Log TGI (converted)
[11] = tested on: NCI-H460; test: Concentration required for 50% growth inhibition against NSC (non small cell) H460 cell line.; type: functional; conditions: Homo sapiens
[12] = tested on: Panel NCI-60 (60 carcinoma cell lines); test: Cancer specificity was measured from the +/- value under average log LC50 60-cell line; type: functional; conditions: Homo sapiens, read-out: Average log LC50 (converted)
[13] = tested on: NCI-H460; test: Concentration required for 50% cell kill against NSC H460 cell line.; type: functional; conditions: Homo sapiens, read-out: Log LC50 (the source's name) (converted)
[14] = tested on: Panel NCI-60 (60 carcinoma cell lines); test: Cancer specificity was measured from the +/- value under average log LC50 NCI 60-cell line.; type: functional; conditions: Homo sapiens, read-out: Average log LC50 (converted)

Sequence of NAD(P)H dehydrogenase [quinone] 1 (Homo sapiens) (P15559 whole entry): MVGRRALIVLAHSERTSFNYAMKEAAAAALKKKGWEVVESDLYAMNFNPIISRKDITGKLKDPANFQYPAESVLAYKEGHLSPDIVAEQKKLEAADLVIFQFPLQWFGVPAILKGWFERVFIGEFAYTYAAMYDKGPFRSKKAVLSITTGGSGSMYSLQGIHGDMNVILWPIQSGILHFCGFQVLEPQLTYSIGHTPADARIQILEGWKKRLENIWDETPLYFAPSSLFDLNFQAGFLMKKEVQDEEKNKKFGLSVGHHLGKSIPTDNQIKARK

Structure (SMILES)	Ratio [1]	GI50 [2]	Activity [3]	LC50 [5]	TGI [6]	Activity [7]	Activity [8]	Activity [9]	also measured
O=C1C(N2CC2)=CC(=O)c2c1[nH]c(CO)c2CO	274000	138 nM	3.4%	8510 nM	1150 nM				LC50 [4]: 11700 nM
CCOC(=O)c1[nH]c2c(c1CO)C(=O)C(N1CC1)=C(C)C2=O	403000	10 nM	5.6%	2040 nM	10.2 nM				CC50 [4]: 87.1 nM
CC1=C(N2CC2)C(=O)c2[nH]c3c(c2C1=O)CCC3O (stereo not given)	142000	10 nM	10%	72400 nM	107 nM	45%	75%		
Cn1c(CO)c(CO)c2c1C(=O)C=C(N1CC1)C2=O	302000	10 nM	3.8%	4470 nM	10 nM	>50%	>50%	>50%	LC50 [4]: 10 nM
CC(=O)OCc1[nH]c2c(c1COC(C)=O)C(=O)C(C)=C(N1CC1)C2=O	158000	35.5 nM	37%	30200 nM	178 nM	>50%	74%	>50%	CC50 [4]: 603 nM
CC(=O)OC1CCc2c3c(n(C)c21)C(=O)C(N1CC1)=C(C)C3=O (stereo not given)	30000		1.4%						
CCOC(=O)c1[nH]c2c(c1CO)C(=O)C(N1CC1)=CC2=O	4.3e+06	10 nM	37%	1620 nM	100 nM				LC50 [4]: 631 nM
CC(=O)OC1CCc2c1[nH]c1c2C(=O)C(C)=C(N2CC2)C1=O (stereo not given)	160000	112 nM	44%	21400 nM	676 nM				LC50 [4]: 1230 nM
CC(=O)OC1CCc2c3c(n(C(C)=O)c21)C(=O)C(N1CC1)=C(C)C3=O (stereo not given)	56200	83.2 nM	9%	25100 nM	437 nM	15%	37%	15%	LC50 [4]: 5010 nM
CC1=C(N2CC2)C(=O)c2c([nH]c(C)c2C)C1=O						>50%	10%	60%	
O=C1C=C(N2CC2)C(=O)c2c1[nH]c(CO)c2CO	587000		16.7%			>50%	>50%	>50%	
CC(=O)OC1CCc2c3c(n(C(C)=O)c21)C(=O)C(C)=C(N1CC1)C3=O (stereo not given)	132000		1.2%						
CC1=C(N2CC2)C(=O)c2c(c(CO)c(CO)n2C)C1=O	41700		0%			>50%			TGI [10]: 219 nM; GI50 [11]: 38.9 nM
CC(=O)OC1CCc2c1[nH]c1c2C(=O)C(N2CC2)=CC1=O (stereo not given)	651000		34%						
CC(=O)OC1CCc2c1[nH]c1c2C(=O)C(N2CC2)=C(C)C1=O (stereo not given)	65500		21%						
CC1=C(N2CC2)C(=O)c2[nH]c(CO)c(CO)c2C1=O	106000		4%			>50%	54%	>50%	

Structure (SMILES)	Ratio [1]	GI50 [2]	Activity [3]	LC50 [5]	TGI [6]	Activity [7]	Activity [8]	Activity [9]	also measured
CCOC(=O)c1[nH]c2c(c1CO)C(=O)C=C(N1CC1)C2=O		1580 nM	2.2%		4070 nM				CC50 [12]: 4790 nM
CC(=O)OCc1[nH]c2c(c1C)C(=O)C(N1CC1)=C(C)C2=O						>50%	47%	>50%	
CC1=C(N2CC2)C(=O)c2c(c3c(n2C)C(O)CC3)C1=O (stereo not given)	85500	1260 nM	0.3%	100000 nM	7590 nM				LC50 [4]: 50100 nM
CC1=C(N2CC2)C(=O)c2c([nH]c(CO)c2CO)C1=O	81500	10 nM	2%	2880 nM	32.4 nM	>50%	36%	>50%	LC50 [4]: 1170 nM
CC(=O)OC1CCc2c3c(n(C(C)=O)c21)C(=O)C(N1CC1)=CC3=O (stereo not given)	234000		12%			>50%	50%	>50%	
CC1=C(N2CC2)C(=O)c2[nH]c(C)c(C)c2C1=O						>50%	22%	>50%	
CCOC(=O)c1[nH]c2c(c1COC(C)=O)C(=O)C(N1CC1)=CC2=O	722000	37.1 nM	91.2%	2400 nM	170 nM				CC50 [4]: 603 nM
CC1=C(N2CC2)C(=O)c2c(CO)c(CO)n(C)c2C1=O	32600		0%						
O=C1C=C(N2CC2)C(=O)c2c1[nH]c1c2CCC1O (stereo not given)	405000		22.5%						CC50 [13]: 295 nM; TGI [10]: 102 nM; GI50 [11]: 10 nM; CC50 [14]: 2190 nM
CC(=O)OC1CCc2c3c(n(C(C)=O)c21)C(=O)C=C(N1CC1)C3=O (stereo not given)	705000		14%						
CC1=C(N2CC2)C(=O)c2[nH]c(CO)c(C)c2C1=O						34%	61%	37%	
CC(=O)OC1CCc2c1[nH]c1c2C(=O)C=C(N2CC2)C1=O (stereo not given)	802000		29%			>50%			
CC(=O)OCc1[nH]c2c(c1COC(C)=O)C(=O)C(N1CC1)=CC2=O	172000		43%						
O=C1C(N2CC2)=CC(=O)c2c1[nH]c1c2CCC1O (stereo not given)	128000	7.24 nM	30%	2570 nM	57.5 nM				CC50 [4]: 1780 nM
CC1=C(N2CC2)C(=O)c2c([nH]c3c2CCC3O)C1=O (stereo not given)	147000	10 nM	11.2%	18200 nM	21.4 nM				LC50 [4]: 851 nM
